TRPML3 agonist: agonists of human TRPML3 channel; Q8TDD5; HEK293 TRPML3-YFP, Fluo-8 calcium fluorescence; 100% = the carbachol control signal; activation, % at 3 µM; hit rate 0.29% among 220,000; AID 1448;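 active means activation above its plate's cutoff, the mean activation of the plate's test wells plus 3 SD, cut at about 12% in these data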;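 further: 0% = DMSO only wells and 100% = carbachol wells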
Target sequence (Q8TDD5 whole entry, looked up): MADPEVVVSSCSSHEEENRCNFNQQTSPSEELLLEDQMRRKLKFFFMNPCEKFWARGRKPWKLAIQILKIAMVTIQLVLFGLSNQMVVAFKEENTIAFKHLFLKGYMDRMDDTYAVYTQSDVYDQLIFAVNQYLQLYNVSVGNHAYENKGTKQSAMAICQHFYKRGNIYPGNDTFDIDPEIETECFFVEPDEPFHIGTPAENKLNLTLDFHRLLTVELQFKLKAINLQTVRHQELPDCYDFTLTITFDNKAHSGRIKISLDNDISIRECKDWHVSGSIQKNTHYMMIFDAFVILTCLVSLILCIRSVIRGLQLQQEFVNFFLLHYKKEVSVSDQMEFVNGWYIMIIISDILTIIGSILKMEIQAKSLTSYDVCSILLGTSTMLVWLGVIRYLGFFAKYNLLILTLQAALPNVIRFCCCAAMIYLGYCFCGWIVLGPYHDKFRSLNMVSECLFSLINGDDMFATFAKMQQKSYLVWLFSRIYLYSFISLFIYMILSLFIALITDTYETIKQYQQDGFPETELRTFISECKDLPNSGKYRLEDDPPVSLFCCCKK
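Test system – HEK293 line with stable expression of human TRPML3-YFP channel · Control set – carbachol 87 µM final as high control (100%), DMSO as low control (0%) · Signal – Fluo-8 calcium dye fluorescence, ex 470-495, em 515-575 nm · Incubation – 1-h 37 °C dye load, 5-s basal, 120-s post-compound reads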
zfTRPN1 agonist: activates the zebrafish TRPN1 channel; HEK293 zebrafish TRPN1-YFP, Fluo-8 calcium fluorescence; 100% = response to 87 µM carbachol; activation, % at 3 µM; hit rate 0.18% among 220,000; AID 1424;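 active means activation above its plate's cutoff, the mean activation of test wells on that plate plus 3 SD, cut at about 19% in these data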;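 further: 0% = DMSO alone and 100% = 87 µM carbachol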
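Material – zebrafish TRPN1-YFP in HEK293 cells · Doses – 3 µM single point · Schedule – dye 1 h 37 °C plus 30 min RT · Signal – Fluo-8 calcium fluorescence, excitation 470-495 nm, emission 515-575 nm · Read-out – % activation versus carbachol response · Control set – carbachol high, DMSO low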
V1aR counter: V1a receptor agonism, counter-screen for OXTR agonists; P37288; CHO-V1R cells, Fluo-8 calcium fluorescence, agonist mode; 0% DMSO, 100% 3 nM vasopressin; activation, % at 3 µM; hit rate 0.25% among 320,000; AID 2797;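 active means activation above the mean activation of all tested compounds plus 3 SD, per screening run, cut at about 20% in these data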;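 further: signal is peak over basal fluorescence ratio across a 100 second FLIPR read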
OXTR potentiator: potentiators of human oxytocin receptor; CHO-OTR cells, Fluo-8 calcium fluorescence, potentiator mode; 0% = oxytocin EC15, 100% = EC100; AID 2445; P30559; hit rate 0.061% among 320,000; activation, % at 3 µM;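 active means activation above that plate's cutoff, the mean activation of tested compounds plus 3 SD, cut at about 6.6% in these data, passing the limit was not always enough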;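 further: 100% uses oxytocin at 75 nM as the full agonist control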
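Assay system: CHO cell line stably expressing human OTR | Also added: Oxytocin at about EC15, sub-maximal agonist stimulus | Times: Compound 6 min at room temperature before oxytocin, 100 s read | Measured by: Fluo-8 intracellular calcium fluorescence, ex 470-495, em 515-575 nm | Controls: EC15 oxytocin alone as 0%, 75 nM oxytocin as 100%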
OXTR agonist: agonists of human oxytocin receptor; hit rate 0.32% among 320,000; CHO-OTR cells, Fluo-8 calcium fluorescence; normalized: DMSO 0%, oxytocin 100%; P30559; activation, % at 3 µM;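 active means activation above the mean of all tested compounds plus 3 SD, cutoff set per screening run, cut at about 20% in these data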;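 further: peak over basal fluorescence ratio from a 100 s FLIPR kinetic read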
TRPN1 counter: counter-screen for TRPML3 agonists: agonists of zebrafish TRPN1 channel | shares compounds with TRPML3 agonist | HEK293 zebrafish TRPN1-YFP, Fluo-8 calcium fluorescence; scaled: carbachol wells 100%, DMSO wells 0% | activation, % at 3 µM | hit rate 10% among 310;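 active means mean activation over replicates above a set limit taken from the earlier TRPN1 channel primary screen, cut at about 19% in these data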;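 further: 100% = carbachol and 0% = 0.3% DMSO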
TRPML3 confirm: human TRPML3 agonism, confirmation; shares compounds with TRPML3 agonist; HEK293 TRPML3-YFP, Fluo-8 calcium fluorescence; 100% set by carbachol, 0% by DMSO; activation, % at 3 µM; hit rate 80% among 310; AID 1526;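 active means activation above a set limit derived from the earlier primary screen, cut at about 12% in these data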
OXTR agonist cf: confirmation of human oxytocin receptor agonists. shares compounds with OXTR agonist. CHO-OTR cells, Fluo-8 calcium fluorescence, agonist. activation, % at 3 µM. hit rate 20% among 390. AID 434963;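 active means mean activation above about 20% derived from the earlier single-dose screen, limit read from the data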;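 further: peak over minimum fluorescence ratio per well during a 100 second FLIPR read; 0% = DMSO alone and 100% = oxytocin high control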
V1R ag counter 3x: activates V1a receptor in oxytocin agonist counter-screen; hit rate 10% among 390; CHO-V1R cells, Fluo-8 calcium fluorescence; activation, % at 3 µM; shares compounds with OXTR agonist; AID 434991;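 active means mean activation over triplicate exceeds the hit threshold set in the earlier primary screen, cut at about 20% in these data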;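 further: peak over basal fluorescence ratio within a 100 second read; 0% = DMSO alone and 100% = 3 nM vasopressin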
OXTR pot cf: confirmation of human oxytocin receptor potentiators. shares compounds with OXTR potentiator. CHO-OTR cells, Fluo-8 calcium fluorescence, potentiation; scaled from low-dose to maximal oxytocin. activation, % at 3 µM. 180 tested, under 10 active. AID 434985;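 active means mean percent activation over triplicates above a cutoff set from solvent-only control plates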;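 further: compounds tested in the presence of an EC15 dose of oxytocin; 0% = EC15 oxytocin with DMSO and 100% = EC100 oxytocin with DMSO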
V1aR agonist cf: confirmation of human vasopressin V1a receptor agonists. shares compounds with V1aR counter. hit rate 20% among 180. activation, % at 3 µM. CHO-V1R cells, Fluo-8 calcium fluorescence, agonist;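 active means average activation exceeds primary screen hit cutoff, cut at about 21% in these data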;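 further: peak over basal fluorescence ratio during a 100 s FLIPR read; 0% = DMSO only wells and 100% = 3 nM vasopressin wells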
OXTR ag counter: activates oxytocin receptor in V1a agonist counter-screen | shares compounds with V1aR counter | CHO-OTR cells, Fluo-8 calcium fluorescence | activation, % at 3 µM | hit rate 10% among 180 | AID 434969;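 active means mean activation over three repeats above the cutoff from the earlier oxytocin receptor agonist screen, cut at about 20% in these data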;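 further: peak over minimum fluorescence ratio within a 100 second FLIPR read; 0% = DMSO only wells and 100% = oxytocin high control wells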
Numbers without * were called inactive; nt = no result shown. Hits are enriched below; roughly 0.59% of the tested compounds scored in any of these assays.

SMILES	TRPML3 agonist	zfTRPN1 agonist	V1aR counter	OXTR potentiator	OXTR agonist	others
COc1cccc(NC(=O)[C@@H](NC(=O)N2C[C@H]3C[C@@H](C2)c2cccc(=O)n2C3)C(C)C)c1	nt	nt	0.0	11.2*	2.6	OXTR pot cf=-0.6
COC(=O)c1cn(C(=O)c2cccc3ccccc23)c2ccccc12	0.0	0.1	-0.5	-8.6	6.5
CC1(C)OC(c2ccccc2)=C/C(=C/C=C2C(=O)NC(=O)NC2=O)O1	24.2*	46.2*	21.9*	-16.7	11.1	V1aR agonist cf=37.3*;OXTR ag counter=25.5*
Oc1c(Br)c(Br)c(Br)c(Br)c1Br	nt	nt	4.5	-7.3	8.4
Cc1nc2cc(C(F)(F)F)ccc2n1C1CCN(Cc2nnnn2Cc2ccc3c(c2)OCO3)CC1	1.6	4.2	5.2	-21.5	5.3
CC1=NN=C(c2ccc(N)cc2)c2cc3c(cc2C1)OCO3	nt	nt	0.5	-7.5	-0.2
CCOC(=O)c1c(N)n(Cc2ccco2)c2nc3ccccc3nc12	15.4*	4.3	0.7	-1.7	0.9	TRPN1 counter=3.8;TRPML3 confirm=2.5
CCCNC1=C(C)C(=O)C2=C(C1=O)C(COC(N)=O)[C@]1(OC)C3NC3CN21 (some centres not stated)	0.9	0.9	0.8	-5.1	0.4
CCCCNC(C)Cc1ccccc1 (configuration not stated)	nt	nt	1.2	-8.7	0.9
Cc1nc2cc(C(F)(F)F)ccc2n1C1CCN(Cc2nnnn2Cc2cccs2)CC1	4.0	6.3	36.6*	-12.4	32.5*
CCOC(=O)c1ccc(NC(=O)c2c(O)[nH]c(=O)[nH]c2=O)cc1	247.0*	307.7*	0.7	-15.3	1.2
COc1cccc(C2C([N+](=O)[O-])=C(N)Oc3c2c(=O)oc2ccccc32)c1 (configuration not stated)	-0.2	-0.1	0.8	-8.2	1.3
CNc1ccc2oc(C[C@H]3O[C@@]4(CC[C@H]3C)O[C@H]([C@H](C)C(=O)c3ccc[nH]3)[C@H](C)C[C@H]4C)nc2c1C(=O)O	nt	nt	14.7	-25.9	74.7*	OXTR agonist cf=121.9*;V1R ag counter 3x=134.0*
Cc1[nH]c2ccc(OC(F)(F)F)cc2c1CCNCc1cccc([N+](=O)[O-])c1	nt	nt	10.3	-7.1	19.7*	OXTR agonist cf=12.7;V1R ag counter 3x=7.8

Screening results deposited in PubChem BioAssay by The Scripps Research Institute Molecular Screening Center.
